Data taken from ChEMBL document CHEMBL2203063, “Azo-reductase activated budesodine prodrugs for colon targeting” (Bioorg Med Chem Lett, 2012).

Assays:
[1] = Prodrug conversion in buffer assessed as half life of cyclization at pH 7 to 7.5; assay type: physicochemical
[2] = Prodrug conversion in buffer assessed as half life of cyclization at pH 5; assay type: physicochemical
[3] = Prodrug conversion in buffer assessed as half life of cyclization at pH 5.5; assay type: physicochemical
[4] = Prodrug conversion in buffer assessed as half life of cyclization at pH 3.44; assay type: physicochemical
[5] = Prodrug conversion in buffer assessed as half life of cyclization at pH 2.5; assay type: physicochemical
[6] = Prodrug conversion assessed as Clostridium perfringes azoreductase-mediated reduction after 6 hrs at pH 7.4; assay type: ADME; conditions: clostridium perfringens, pH 7.4, 6 h
Summary of the method: (§1)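 Prodrugs incubated anaerobically with a suspension of azoreductase-producing Clostridium perfringens at 37 °C, pH 7.4, sampled over 24 h. Progress curves tracked loss of prodrug and appearance of budesonide and linker byproducts (the dihydroquinolone or 3,3-dimethyl-1,3-dihydro-indol-2-one). Assay conditions follow the group's earlier method.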

[7] = Drug metabolism assessed as Clostridium perfringes azoreductase-mediated hydrolysis at pH 7.4; assay type: ADME; conditions: clostridium perfringens
[8] = Prodrug conversion assessed as Clostridium perfringes azoreductase-mediated budesonide formation at pH 7.4; assay type: ADME; conditions: clostridium perfringens; summary of the method: as §1
[9] = Chemical stability in simulated doudenal juice up to 24 hrs; assay type: physicochemical
Summary of the method: (§2)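 Prodrug incubated in simulated duodenal or gastric juice at 37 °C and followed for up to 24 h to see whether it stays intact.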

[10] = Chemical stability in simulated gastric juice up to 24 hrs; assay type: physicochemical; conditions: simulated gi fluid; summary of the method: as §2
[11] = Drug metabolism assessed as Clostridium perfringes azoreductase-mediated hydrazine reoxidation to parent azo compound formation at pH 7.4 by HPLC analysis; assay type: ADME; conditions: clostridium perfringens
[12] = Drug metabolism assessed as Clostridium perfringes azoreductase-mediated hydrazine formation at pH 7.4 by HPLC analysis; assay type: ADME; conditions: clostridium perfringens
[13] = Drug metabolism assessed as Clostridium perfringes azoreductase-mediated cyclization to dihydroquinolone at pH 7.4; assay type: ADME; conditions: clostridium perfringens; summary of the method: as §1

CCCC1O[C@@H]2C[C@H]3[C@@H]4CCC5=CC(=O)C=C[C@]5(C)[C@H]4[C@@H](O)C[C@]3(C)[C@]2(C(=O)COC(=O)CCc2ccccc2N)O1 (mixture of isomers)
t1/2 [1]: 201 min | t1/2 [2]: 52.7 min | t1/2 [3]: 73.2 min | t1/2 [4]: 29.3 min | t1/2 [5]: 25.9 min

CCCC1O[C@@H]2C[C@H]3[C@@H]4CCC5=CC(=O)C=C[C@]5(C)[C@H]4[C@@H](O)C[C@]3(C)[C@]2(C(=O)COC(=O)CCc2ccccc2/N=N/c2ccc(O)c(C(=O)O)c2)O1 (mixture of isomers)
Drug metabolism [6]: Active | Drug metabolism [7]: Not Active | Drug metabolism [8]: Active | Stability [9]: Stable | Stability [10]: Stable

CCCC1O[C@@H]2C[C@H]3[C@@H]4CCC5=CC(=O)C=C[C@]5(C)[C@H]4[C@@H](O)C[C@]3(C)[C@]2(C(=O)COC(=O)CCc2ccccc2/N=N/c2ccc(C(=O)O)cc2)O1 (mixture of isomers)
Drug metabolism [11]: Active | Drug metabolism [12]: Active | Drug metabolism [6]: Not Active | Drug metabolism [8]: Not Active | Stability [9]: Stable | Stability [10]: Stable

CCCC1O[C@@H]2C[C@H]3[C@@H]4CCC5=CC(=O)C=C[C@]5(C)[C@H]4[C@@H](O)C[C@]3(C)[C@]2(C(=O)COC(=O)C(C)(C)c2ccccc2/N=N/c2ccc(O)c(C(=O)O)c2)O1 (mixture of isomers)
Drug metabolism [13]: Active | Drug metabolism [6]: Active | Drug metabolism [8]: Active | Stability [9]: Stable | Stability [10]: Stable
